Activity calls are given as the source filed them. Where only a bound is given, the exact number is not on record here.

Assay [1] deals with SW-620. In words: Antitumor activity against human SW620 cells xenografted in Swiss nude mouse assessed as inhibition in PhH3 level at 2.5 mg/kg/day, sc measured over 48 hrs by flow cytometry analysis relative to control. It counts as functional. In outline:
(§1)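 Male nude mice with palpable s.c. SW620 tumors (n = 4/group) received AZD1152 (0.5-150 mg/kg/d) or vehicle by constant 48-h s.c. mini-pump infusion. Tumors were then excised, fixed and disaggregated. Flow cytometry with propidium iodide gave DNA content (2N, 4N, >4N), and rabbit anti-PhH3 with fluorescein anti-rabbit IgG gave PhH3-positive cells (%).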

In assay [2] the test system is SW-620. In words: Antitumor activity against human SW620 cells xenografted in Swiss nude mouse assessed as inhibition in PhH3 level at 10 to 150 mg/kg/day, sc measured over 48 hrs by flow cytometry analysis relative to control. The assay is classed as functional. The following applies: dose 10-150 mg/kg/day. In outline:
as §1

Assay [3] deals with SW-620. In words: Antitumor activity against human SW620 cells xenografted in Swiss nude mouse assessed as accumulation in proportion of 2N DNA content at 70 mg/kg/day, sc over 48 hrs by flow cytometry analysis relative to control. It counts as functional. The method in brief: as §1
For assay [4], the system named is SW-620. In words: Antitumor activity against human SW620 cells xenografted in Swiss nude mouse assessed as accumulation in proportion of 4N DNA content at 70 mg/kg/day, sc over 48 hrs by flow cytometry analysis relative to control. The assay is classed as functional. The method in brief:
as §1

Assay [5] concerns SW-620. In words: Antitumor activity against human SW620 cells xenografted in Swiss nude mouse assessed as increase in large multinucleated cells at 70 mg/kg/day, sc over 48 hrs by H&E staining method. It counts as functional, organism-based. The method in brief:
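Male nude mice bearing SW620 tumors (n = 4/group) had 48-h s.c. mini-pump infusion of AZD1152 (70 mg/kg/d) or vehicle. Excised tumor sections were stained with H&E, or immunostained for PhH3 Ser10 with rabbit polyclonal antibody, HRP-polymer detection and hematoxylin counterstain.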

Assay [6] concerns SW-620. As to the kind of experiment: Antitumor activity against human SW620 cells xenografted in immunodeficient Swiss athymic mouse assessed as maximum inhibition of tumor volume at 150 mg/kg/day, sc for 48 hrs on days 7 to 9 and measured on day 23 relative to control. It counts as functional. As to conditions: SW-620, 408 h, time 17 day. In outline:
(§2)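 Male Swiss athymic nude mice, 8-12 wk; tumor cells (1×10^6-1×10^7, 50:50 Matrigel) implanted s.c. on flank. Randomized (n = 8-11) at 0.2-0.5 cm3. AZD1152 in Tris buffer pH 9, or vehicle (0.3 mol/L Tris), by 48-h s.c. osmotic mini-pump infusion (two 24-h pumps in sequence). Caliper volumes up to 3×/week; growth inhibition from change in control vs treated volume; one-tailed t test.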

In assay [7] the test system is SW-620. In words: Antitumor activity against human SW620 cells xenografted in immunodeficient Swiss athymic mouse assessed as inhibition of tumor volume at 150 mg/kg/day, sc for 48 hrs on days 7 to 9 and measured on day 23 relative to control. The assay is classed as functional. The following applies: SW-620, 408 h, time 17 day. The method in brief:
as §2

Assay [8] has as its system SW-620. As to the kind of experiment: Antitumor activity against human SW620 cells xenografted in immunodeficient Swiss athymic mouse assessed as inhibition of tumor volume at 10 mg/kg/day, sc for 48 hrs on days 7 to 9 and measured on day 23 relative to control. The assay is classed as functional. As to conditions: SW-620, 408 h, time 17 day. The method in brief:
as §2

In assay [9] the test system is SW-620. In words: Antitumor activity against human SW620 cells xenografted in immunodeficient Swiss athymic mouse assessed as maximum inhibition of tumor volume at 25 mg/kg/day, iv for 3 days on days 6 to 8 and measured on day 13 relative to control. It counts as functional. As to conditions: SW-620, 192 h, time 8 day. In outline: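 Male Swiss nude mice bearing s.c. flank SW620 xenografts (cells in Matrigel), randomized (n = 8-11) at 0.2-0.3 cm3. AZD1152 in Tris buffer pH 9, or vehicle, given as a once-daily i.v. or i.p. bolus. Caliper volumes up to 3×/week; inhibition from change in control vs treated volume; one-tailed t test.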

Assay [10] concerns COLO 205. As to the kind of experiment: Antitumor activity against human COLO 205 cells xenografted in immunodeficient Swiss athymic mouse assessed as maximum inhibition of tumor volume at 150 mg/kg/day, sc for 48 hrs on days 5 to 7 and measured on day 18 relative to control. It counts as functional. As to conditions: COLO 205, 336 h, time 14 day. The method in brief: as §2

Assay [11] has as its system HCT-116. As to the kind of experiment: Antitumor activity against human HCT-116 cells xenografted in immunodeficient Swiss athymic mouse assessed as maximum inhibition of tumor volume at 150 mg/kg/day, sc for 48 hrs on days 11 to 13 and measured on day 18 relative to control. The assay is classed as functional. As to conditions: HCT-116, 192 h, time 8 day. The method in brief:
as §2

The test system of assay [12] is HCT-116. In words: Antitumor activity against human HCT-116 cells xenografted in immunodeficient Swiss athymic mouse assessed as inhibition of tumor volume at 150 mg/kg/day, sc for 48 hrs on days 11 to 13 and measured on day 25 relative to control. The following applies: HCT-116, 360 h, time 15 day. It counts as functional. In outline: as §2
The subject of assay [13] is A549. In words: Antitumor activity against human A549 cells xenografted in immunodeficient Swiss athymic mouse assessed as maximum inhibition of tumor volume at 25 mg/kg/day, sc for 48 hrs on days 13 to 15 and measured on day 15 relative to control. It counts as functional. The following applies: A549, 72 h, time 3 day. In outline: as §2
For assay [14], the system named is Calu-6. In words: Antitumor activity against human Calu-6 cells xenografted in immunodeficient Swiss athymic mouse assessed as inhibition of tumor volume at 150 mg/kg/day, sc for 48 hrs on days 20 to 22 and measured on day 41 relative to control. The following applies: Calu-6, 528 h, time 22 day. The assay is classed as functional. In outline:
as §2

In assay [15] the test system is SW-620. In words: Antitumor activity against human SW620 cells xenografted in nude athymic rat assessed as high degree of pleomorphism at 25 mg/kg/day, iv for 4 consecutive days and measured on 5 day by H&E staining based immunohistochemistry analysis. The assay is classed as functional, organism-based. The method in brief:
(§3)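 Nude rats bearing SW620 tumors were dosed i.v. with AZD1152 at 25 mg/kg/d or with vehicle on days 1-4. Subgroups (n = 3) were killed at set days. Tumor and bone marrow sections were H&E-stained and examined histologically.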

For assay [16], the system named is SW-620. In words: Antitumor activity against human SW620 cells xenografted in nude athymic rat assessed as morphologic change at 25 mg/kg/day, iv for 4 consecutive days and measured on 5 day by H&E staining based immunohistochemistry analysis. It counts as functional, organism-based. The method in brief:
as §3

Assay [17] concerns SW-620. In words: Antitumor activity against human SW620 cells xenografted in nude athymic rat assessed as larger multinucleated tumor cells at 25 mg/kg/day, iv for 4 consecutive days and measured on 9 day by H&E staining based immunohistochemistry analysis. The assay is classed as functional, organism-based. The method in brief: as §3
Assay [18] deals with SW-620. In words: Antitumor activity against human SW620 cells xenografted in nude athymic rat assessed as increase in cleaved caspase-3 at 25 mg/kg/day, iv for 4 consecutive days and measured on 9 day by H&E staining based immunohistochemistry analysis. It counts as functional, organism-based. The method in brief: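 Nude rats bearing SW620 tumors received i.v. AZD1152 at 25 mg/kg/d or vehicle on days 1-4 (n = 3 per time point). Tumor sections were immunostained for cleaved caspase-3 (HRP polymer). The percentage area of brown staining per field was quantified by color-threshold image analysis over six fields per section at ×20.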

In assay [19] the test system is SW-620. As to the kind of experiment: Antitumor activity against human SW620 cells xenografted in nude athymic rat assessed as reduction in total cellular content at 25 mg/kg/day, iv for 4 consecutive days and measured on 5 day by H&E staining based immunohistochemistry analysis. The assay is classed as functional, organism-based. In outline: as §3
For assay [20], the system named is SW-620. In words: Antitumor activity against human SW620 cells xenografted in nude athymic rat assessed as most affect in leukocyte population at 25 mg/kg/day, iv for 4 consecutive days by flow cytometric analysis. It counts as functional, organism-based. The following applies: time 4.0 day.

Consider `CCN(CCCOc1ccc2c(Nc3cc(CC(=O)Nc4cccc(F)c4)[nH]n3)ncnc2c1)CCOP(=O)(O)O` [BARASERTIB], for which the inhibition in vivo at 2.5 mg/kg/day in assay [1] amounted to 69%. The “inhibition (INH)” value in [2] is 77%. For the same compound, the Activity in assay [3] is listed as 35%; in assay [4], 56%. Also, the outcome in assay [5], in assay [15], in assay [16], in [17], in assay [18] and in [19] was Active. The result in [20] was Active. Also, the inhibition in vivo at 150 mg/kg/day in assay [6] is 87%; in [7] it was 87%; in [10], above 100%; in assay [11], 93%; in assay [12], 74%; in assay [14], 55%. Further, the inhibition in vivo at 10 mg/kg/day in assay [8] turned out to be 28%. The inhibition in vivo at 25 mg/kg/day in [9] is 91%; in assay [13], 74%.

These data come from ChEMBL document CHEMBL5715941, “AZD1152, a selective inhibitor of Aurora B kinase, inhibits human tumor xenograft growth by inducing apoptosis” (Clin Cancer Res, 2007).
